Experimental data of several laboratories.
Each line is one published result; the experiments were not run side by side.
Target: Activin receptor type-2B (ACVR2B, Homo sapiens, UniProt Q13705)

SMILES	effect on	method	tested at	remaining binding [%]
COc1ncc2cc3ccccc3nc2c1C#N	binding	competition with immobilised ligand	5 µM	90
O=C(Nc1c[nH]nc1C(=O)NC1CCNCC1)c1cc(F)cc(F)c1	binding	competition with immobilised ligand	1 µM	100
O=C1CCc2cc(Nc3cc(OC4CCOCC4)c([N+](=O)[O-])cc3Cl)ccc2N1	cell-free assay	competition with immobilised ligand	1 µM	89
FC(F)(F)Oc1cccc(-c2cnc3ccc(-c4ccncc4)nn23)c1	cell-free assay	competition with immobilised ligand	5 µM	46
COc1ccnn2ncc(-c3ccnc(N(C)C)n3)c12	binding	–	1 µM	100
O=C(c1ccc(Nc2ncc(Cl)c(-c3cc4ccccc4s3)n2)cc1)N1CCC(N2CCCC2)CC1	binding	competition with immobilised ligand	1 µM	53
N[C@@H]1CCN(c2nccc(-c3cnn4ncccc34)n2)C1	binding	–	1 µM	100
O=C(NCCCN1CCOCC1)c1ccc(Nc2nccc(-c3cc4ccccc4s3)n2)cc1	binding	competition with immobilised ligand	1 µM	89
C[C@@H]1CCN(c2nccc(-c3cnn4ncccc34)n2)C1	binding	–	1 µM	100
O=c1nc(-c2ccccn2)sc2ccccc12	binding	competition with immobilised ligand	1 µM	100
COc1cnc(Nc2cccc(S(N)(=O)=O)c2)nc1N1CCN(c2ccccc2)CC1	binding	competition with immobilised ligand	1 µM	100
CN(CCCC(F)(F)F)c1nccc(-c2cnn3ncccc23)n1	binding	–	1 µM	100
COc1cc(-c2cn(C3CCc4ccccc4N(CC(F)(F)F)C3=O)nn2)ccc1-n1ccc(C)n1 (centres unmarked)	binding	competition with immobilised ligand	1 µM	100
c1cncc(-c2cccc(Nc3nccc(NC4CCCCC4)n3)c2)c1	binding	competition with immobilised ligand	10 µM	85
Cc1nc(C2CCN(C(=O)c3ccc(OC(F)(F)F)cc3N)CC2)c2ncc(N3CCN(C)CC3)cc2n1	cell-free assay	competition with immobilised ligand	1 µM	100
Cc1cnc(Nc2ccc(C(=O)N3CCC(N4CCCC4)CC3)cc2)nc1-c1cc2ccccc2s1	binding	competition with immobilised ligand	1 µM	61
Cc1cc(C)c(-n2ccn3nc(-c4cccnc4)cc23)cc1NC(=O)c1cc(C#N)cc(S(F)(F)(F)(F)F)c1	binding	competition with immobilised ligand	0.1 µM	88.7
c1cnn2ncc(-c3ccnc(N4CCC45COC5)n3)c2c1	binding	–	1 µM	90
CC1=C(C#N)C(c2ccc3c(c2)c(NC(=O)c2ccccc2C)nn3C)C(C#N)=C(C)N1	binding	competition with immobilised ligand	1 µM	100
CN(c1nccc(-c2cnn3ncccc23)n1)C1CC1	binding	–	1 µM	100
